# Compound activity as filed in PubChem BioAssay.
# AP ELISA ortho – orthogonal test for alternative complement pathway inhibitors. AID 1235. 62,000 tested, 0.08% active. Human serum alternative complement pathway, LPS-coated ELISA, C3 deposition; tested in compound mixtures. inhibition, % at 5 µM;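 active = inhibition above 30% in each of the two pooled mixtures holding the compound, so the lower value exceeds 30%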;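 also: 0% = serum in Mg-EGTA without compound and 100% = EDTA serum blank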
#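 Test system – human serum alternative complement pathway, C3 deposition on LPS-coated wells · Buffer or medium – diluted human serum in Mg2+-EGTA GVB++ · Compound dosing – 5 µM each compound, pools of ten, 50 µM per pool · Schedule – 1 h serum-compound exposure at 37 °C · Measured by – Anti-C3 ELISA, OD 450 nm · Read-out basis – percent inhibition of C3 deposition onto LPS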
# tolC growth inh – growth inhibitors of E. coli BW25113 tolC mutant; OD615; growth inhibition, % at 10 µM (by protocol); 65,000 tested, 2.2% active;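 active = growth inhibition at or above a cutoff equal to the mean over every tested compound plus 3 SD, cut at about 60% in these data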;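 also: growth measured after 20 h incubation at 37 °C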
#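 Test system: E. coli BW25113 ΔtolC::kan bacteria; incubation: 37 °C, 20 h exposure; medium: LB broth supplemented with 50 µg/mL kanamycin; read-out basis: percent growth inhibition; signal: A615 absorbance measurement; compound: 10 µM final, single dose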
# Ecoli WT expand – E. coli BW25113 growth inhibition, expanded screen | 98,000 tested, 0.15% active | growth inhibition, % at 100 µM | OD600 absorbance;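 active = growth inhibition above about 50% at one test dose, limit read from the data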;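 also: growth measured after 20 h incubation at 37 °C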
# Ec RNAP inh – inhibitors of Escherichia coli RNA polymerase; E. coli RNA polymerase, fluorescence transcription assay; inhibition, %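 (tested at 10 µM)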; 62,000 tested, 0.2% active; AID 559; in the data active = inhibition above about 20%;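 also: 0% = enzyme without compound and 100% = no enzyme blank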
# BAP1 block – human BAP1 deubiquitinase inhibition; Q92560; recombinant BAP1, Ub-AMC hydrolysis fluorescence kinetic; active compounds read low; calls only at 20 µM; 72,000 tested, 0.48% active; AID 436;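 active = activity remaining at or below 50% of control, provided the compound also passes the data quality filters; inactive = the rest, including low values that fail the filters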;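 also: 100% = DMSO wells rate and 0% = substrate alone blank rate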
# Target sequence (Q92560 whole entry, looked up): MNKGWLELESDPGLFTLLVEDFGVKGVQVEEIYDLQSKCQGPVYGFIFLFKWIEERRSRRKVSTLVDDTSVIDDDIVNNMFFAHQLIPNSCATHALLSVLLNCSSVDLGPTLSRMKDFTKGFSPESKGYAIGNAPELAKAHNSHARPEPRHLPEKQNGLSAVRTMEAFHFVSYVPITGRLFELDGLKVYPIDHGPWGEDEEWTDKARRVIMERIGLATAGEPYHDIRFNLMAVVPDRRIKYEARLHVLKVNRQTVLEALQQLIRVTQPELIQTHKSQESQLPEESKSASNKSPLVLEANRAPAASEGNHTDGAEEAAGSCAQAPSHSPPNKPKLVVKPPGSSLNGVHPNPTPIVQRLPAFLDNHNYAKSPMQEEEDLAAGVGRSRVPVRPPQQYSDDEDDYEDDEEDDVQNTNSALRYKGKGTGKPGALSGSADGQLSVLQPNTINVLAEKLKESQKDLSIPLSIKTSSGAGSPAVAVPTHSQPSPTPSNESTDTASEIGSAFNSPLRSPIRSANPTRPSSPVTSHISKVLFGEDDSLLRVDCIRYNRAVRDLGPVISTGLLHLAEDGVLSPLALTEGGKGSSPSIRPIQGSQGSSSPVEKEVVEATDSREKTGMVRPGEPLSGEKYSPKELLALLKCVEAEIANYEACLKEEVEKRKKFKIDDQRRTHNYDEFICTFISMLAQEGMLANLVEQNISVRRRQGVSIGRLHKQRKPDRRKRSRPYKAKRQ
# MMP13 inh – inhibitors of human MMP13; inhibition, % at 4 µM; MMP-13 fTHP FRET cleavage, Mca fluorescence; 65,000 tested, 0.07% active;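 active = inhibition above the mean of compound-free control plate wells plus 3 SD, cut at about 14% in these data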;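 also: 0% = DMSO wells and 100% = wells with reference MMP-13 inhibitor after basal subtraction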
# BAP1 inh confirm – BAP1 (human) enzyme inhibition, confirmed; shares compounds with BAP1 block; purified BAP1, Ub-ethyl ester hydrolysis, HPLC; active compounds read low; % of control activity, % at 20 µM; 310 tested, 8% active; AID 753;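 active = percent of control activity at or below 60%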
# Numbers without * were called inactive; i = inactive; . = not tested or not shown; + = active, no number. This is one part of a sample in which hits are shown more often than they occur.
SMILES,AP ELISA ortho,tolC growth inh,Ecoli WT expand,Ec RNAP inh,BAP1 block,MMP13 inh,others
Fc1ccc(CCNCc2ccccc2Cl)cc1,.,.,14,.,.,.,
CC(C)(C)n1c(O)c(C=Nc2ccc3c(c2)CCC3)c(=O)[nH]c1=O,14,82*,-2,6,i,1,
C1=C(CCNCc2ccccc2)CCCC1,.,.,94*,.,.,.,
CCn1nc(-c2ccccc2)nc2c(=O)n(C)c(=O)nc1-2,6,100*,24,1,i,4,
CCCCN1C(=O)NC(=O)C2(Cc3c(nc4c(C)cccn4c3=O)N3CCc4ccccc4C32)C1=O (stereo not drawn),16,98*,-7,4,i,2,
O=C1NC(=O)C(CCc2ccncc2)(c2ccccc2)C(=O)N1,-2,-19,1,7,i,37*,
CCCCCCCSc1cc(OC)c(CCN(C)C)cc1OC,.,.,67*,.,.,.,
CCCCn1c(=O)c(C(=O)Nc2ccccc2S(N)(=O)=O)c(O)c2ccccc21,-8,98*,-4,5,.,-3,
CCC(=NCc1ccco1)c1c(O)n(C2CCCCC2)c(=O)[nH]c1=O,-1,15,-6,-5,i,-2,
O=C(Nc1ccc(Br)cc1C(=O)c1ccccc1Cl)c1ccco1,.,.,.,.,i,.,
CCOC(=O)c1c(-c2ccc(OC)cc2)oc2ccc(OC(=O)N(C)C)cc12,1,68*,-12,-6,.,i,
CC12CCC(O)CC1=CCC1C2CCC2(C)C(O)C(=Cc3ccc(OC(F)F)cc3)CC12 (stereo not drawn),.,.,.,.,i,.,
COC(=O)c1cc2c(cn1)[nH]c1ccccc12,.,.,.,.,+,.,
CCc1nc2ccccc2c(=O)n1-c1ccc(O)cc1,.,.,.,.,i,.,
COc1cc(C)c(CNCCc2ccccc2OC)cc1C,.,.,.,.,i,.,
CN1/C(=C\C=C\C2=[N+](C)c3ccc4ccccc4c3C2(C)C)C(C)(C)c2ccccc21,.,.,84*,.,.,.,
O=c1c(Cl)c(Cl)[nH]c(Cl)c1Cl,.,.,.,.,i,.,
CCOc1ccc(C(=O)Nc2ccc(Br)cc2C(=O)c2ccccc2)cc1,.,.,.,.,i,.,
COCCOC(=O)c1c(N)n(Cc2ccco2)c2nc3ccccc3nc12,.,13,.,-30,.,-388,BAP1 inh confirm=145
ClCCNc1nc2ccc(Cl)cc2[nH]1,.,.,54*,.,.,.,
Cc1ccc(C2C(S(C)(=O)=O)=C(O)C(=O)N2c2ccccc2)cc1 (stereo not drawn) (tested in a mixture with another compound),10,75*,4,7,i,-2,
O=c1c2ccccc2nc(N2CCCC2)n1-c1ccccc1,.,.,-3,.,.,.,
CCOC(C(=O)OCCC[N+](C)(CC)CC)(c1ccccc1)c1ccccc1,.,.,-6,.,.,.,
COc1ccc(C(=O)Nc2ccc(Cl)cc2C(=O)c2ccccc2Cl)c(OC)c1,.,.,.,.,i,.,
COc1ccc(OC)c(N2C(=O)NC(=O)C(CCc3ccncc3)(CCc3ccncc3)C2=O)c1,13,-4,-2,1,i,0,
SMILES,AP ELISA ortho,tolC growth inh,Ecoli WT expand,Ec RNAP inh,BAP1 block,MMP13 inh,others
O=C(Nc1cccnc1)c1c(O)c2c(n(Cc3ccccc3)c1=O)CCCC2,8,36,-7,-3,+,5,BAP1 inh confirm=69
CCC(=Nc1ccc(OC)cc1OC)c1c(O)n(C2CCCCC2)c(=O)[nH]c1=O,9,77*,0,7,.,1,
Cc1nn(-c2ccccc2)c(Cl)c1C1C(C#N)=C(N)Oc2c1c(=O)oc1ccccc21 (stereo not drawn),11,68*,-19,6,i,4,
Cc1oc2ccc(OC(=O)N(C)C)cc2c1C(=O)OC(C)C,6,22,2,13,i,-2,
CCOC(C(=O)OCC(O)CN(CC)CC)(c1ccccc1)c1ccccc1 (stereo not drawn),-7,12,4,22*,i,-1,
CNc1ccc2oc(C[C@H]3O[C@@]4(CC[C@H]3C)O[C@H]([C@H](C)C(=O)c3ccc[nH]3)[C@H](C)C[C@H]4C)nc2c1C(=O)O,.,.,.,.,+,.,
O=C(Nc1ccc(Cl)cc1C(=O)c1ccccc1)c1ccc(Br)cc1,.,.,.,.,i,.,
CCCCN1C(=O)NC(=O)C2(Cc3c(nc4ccccn4c3=O)N3CCc4ccccc4C32)C1=O (stereo not drawn),-11,43,8,-1,i,-2,
O=c1c2ccccc2[se]n1-c1ccccc1,-2,20,.,37*,i,3,
CCCCn1c(=O)c(C(=O)NCc2ccncc2)c(O)c2ccccc21,-7,54,11,12,+,2,BAP1 inh confirm=141
Cc1ccc(C)c(N2CCNCC2)c1,.,.,.,.,i,.,
O=C(Nc1ccncc1)c1c(O)c2ccccc2n(Cc2ccccc2)c1=O,.,11,.,4,i,-2,
Clc1ccc(COC(Cn2ccnc2)c2ccc(Cl)cc2Cl)cc1 (stereo not drawn),18,100*,.,7,i,-2,
